Results as given in ChEMBL document CHEMBL4041465, “Synthesis, characterization and molecular docking studies of substituted 4-coumarinylpyrano[2,3-c]pyrazole derivatives as potent antibacterial and anti-inflammatory agents” (2017).
≈ marks a conversion by molar mass, not a printed value.

Assays:
Staphylococcus aureus = assay: Antibacterial activity against Staphylococcus aureus MTCC 12598 after 24 hrs by broth microdilution method; format: functional; conditions: MTCC 12598, 24 h
Procedure, shortened: (§1)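 Broth tube dilution MIC in Brain Heart Infusion broth, triplicate per strain. Strains were subcultured at 35 °C for 48 h, then log-phase inoculum was grown from 3–5 colonies at 35 °C for 2–6 h and adjusted to 0.5 McFarland. […] serial dilutions were made over 10 tubes, with a media-plus-culture tube as negative control. Incubation was 24 h at 37 °C, and growth was read as turbidity.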

Enterococcus faecalis = assay: Antibacterial activity against Enterococcus faecalis MTCC 35550 after 24 hrs by broth microdilution method; format: functional; conditions: MTCC 35550, 24 h; procedure, shortened: as §1
Escherichia coli = assay: Antibacterial activity against Escherichia coli MTCC 443 after 24 hrs by broth microdilution method; format: functional; conditions: MTCC 443, 24 h; procedure, shortened: as §1
Pseudomonas aeruginosa = assay: Antibacterial activity against Pseudomonas aeruginosa MTCC 25668 after 24 hrs by broth microdilution method; format: functional; conditions: MTCC 25668, 24 h; procedure, shortened: as §1
[1] = In vitro anti-inflammatory activity using hen egg assessed as inhibition of heat-induced egg albumin denaturation at 31.25 ug/ml incubated at 37 +/- 2 degC for 15 mins followed by incubation at 70 degC for 5 mins by UV spectrophotometric method relative to control; format: functional
Procedure, shortened: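 The 5 mL mix held 0.2 mL fresh hen egg albumin, 2.8 mL PBS pH 6.4 and 2 mL test solution, with water in place of test solution as control. It was held 15 min at 37±2 °C, heated 5 min at 70 °C and cooled, then absorbance was read at 660 nm against a vehicle blank. % inhibition = 100×(Abs control − Abs sample)/Abs control.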

[2] = Potency index, ratio of compound effect to aceclofenac effect for in vitro anti-inflammatory activity using hen egg assessed as inhibition of heat-induced egg albumin denaturation

SMILES	MIC (Staphylococcus aureus) [µg/mL]	MIC (Enterococcus faecalis) [µg/mL]	MIC (Escherichia coli) [µg/mL]	MIC (Pseudomonas aeruginosa) [µg/mL]	inhibition [1] [%]	Ratio [2]
COc1ccc2oc(=O)cc(C(CC(=O)O)c3c(C)n[nH]c3O)c2c1 (stereo unspecified)	0.78 (≈ 2.27 µM)	1.56 (≈ 4.53 µM)	3.12 (≈ 9.08 µM)	6.25 (≈ 18.2 µM)	63.1	10
Cc1n[nH]c(O)c1C(CC(=O)O)c1cc(=O)oc2ccc(Cl)cc12 (stereo unspecified)	1.56 (≈ 4.47 µM)	6.25 (≈ 17.9 µM)	25 (≈ 71.7 µM)	50 (≈ 143 µM)	42.6	10
CCOC(=O)C1=C(N)Oc2[nH]nc(C)c2C1c1cc(=O)oc2ccc(OC)cc12 (stereo unspecified)	1.56 (≈ 3.93 µM)	3.12 (≈ 7.86 µM)	6.25 (≈ 15.7 µM)	6.25 (≈ 15.7 µM)	51.4	10
Cc1ccc2oc(=O)cc(C(CC(=O)O)c3c(C)n[nH]c3O)c2c1 (stereo unspecified)	3.12 (≈ 9.52 µM)	6.25 (≈ 19 µM)	12.5 (≈ 38.1 µM)	25 (≈ 76.1 µM)	37.4	–
Cc1ccc2oc(=O)cc(C3C(C#N)=C(N)Oc4[nH]nc(C)c43)c2c1 (stereo unspecified)	6.25 (≈ 18.7 µM)	12.5 (≈ 37.4 µM)	12.5 (≈ 37.4 µM)	12.5 (≈ 37.4 µM)	10.3	–
CCOC(=O)C1=C(N)Oc2[nH]nc(C)c2C1c1cc(=O)oc2ccc(Cl)cc12 (stereo unspecified)	3.12 (≈ 7.78 µM)	6.25 (≈ 15.6 µM)	6.25 (≈ 15.6 µM)	50 (≈ 124 µM)	39.1	–
COc1ccc2oc(=O)cc(C3C(C#N)=C(N)Oc4[nH]nc(C)c43)c2c1 (stereo unspecified)	3.12 (≈ 8.92 µM)	12.5 (≈ 35.7 µM)	6.25 (≈ 17.8 µM)	1.56 (≈ 4.45 µM)	19.1	–
Cc1ccc2c(C3CC(=O)Oc4[nH]nc(C)c43)cc(=O)oc2c1 (stereo unspecified)	6.25 (≈ 20.1 µM)	6.25 (≈ 20.1 µM)	12.5 (≈ 40.3 µM)	6.25 (≈ 20.1 µM)	15.8	–
Cc1ccc2c(C(CC(=O)O)c3c(C)n[nH]c3O)cc(=O)oc2c1 (stereo unspecified)	3.12 (≈ 9.52 µM)	6.25 (≈ 19 µM)	6.25 (≈ 19 µM)	12.5 (≈ 38.1 µM)	40.6	–
Cc1ccc2c(C3C(C#N)=C(N)Oc4[nH]nc(C)c43)cc(=O)oc2c1 (stereo unspecified)	6.25 (≈ 18.7 µM)	12.5 (≈ 37.4 µM)	0.78 (≈ 2.33 µM)	3.12 (≈ 9.35 µM)	7.6	–
O=C(O)c1cn(C2CC2)c2cc(N3CCNCC3)c(F)cc2c1=O [CIPROFLOXACIN]	–	6.25 (≈ 18.9 µM)	3.12 (≈ 9.43 µM)	–	–	–
CCOC(=O)C1=C(N)Oc2[nH]nc(C)c2C1c1cc(=O)oc2c1ccc1ccccc12 (stereo unspecified)	3.12 (≈ 7.49 µM)	12.5 (≈ 29.9 µM)	6.25 (≈ 15 µM)	6.25 (≈ 15 µM)	37.6	–
O=C(O)COC(=O)Cc1ccccc1Nc1c(Cl)cccc1Cl	–	–	–	–	5.5	–
Cc1n[nH]c2c1C(c1cc(=O)oc3ccc(Cl)cc13)C(C#N)=C(N)O2 (stereo unspecified)	3.12 (≈ 8.81 µM)	6.25 (≈ 17.6 µM)	3.12 (≈ 8.81 µM)	12.5 (≈ 35.2 µM)	28	–
Cc1n[nH]c2c1C(c1cc(=O)oc3c1ccc1ccccc13)CC(=O)O2 (stereo unspecified)	12.5 (≈ 36.1 µM)	12.5 (≈ 36.1 µM)	12.5 (≈ 36.1 µM)	6.25 (≈ 18 µM)	1.89	–
Cc1n[nH]c2c1C(c1cc(=O)oc3ccc(Cl)cc13)CC(=O)O2 (stereo unspecified)	6.25 (≈ 18.9 µM)	12.5 (≈ 37.8 µM)	6.25 (≈ 18.9 µM)	12.5 (≈ 37.8 µM)	3.27	–
COc1ccc2oc(=O)cc(C3CC(=O)Oc4[nH]nc(C)c43)c2c1 (stereo unspecified)	3.12 (≈ 9.58 µM)	6.25 (≈ 19.2 µM)	6.25 (≈ 19.2 µM)	6.25 (≈ 19.2 µM)	29.3	–
Cc1n[nH]c2c1C(c1cc(=O)oc3c1ccc1ccccc13)C(C#N)=C(N)O2 (stereo unspecified)	6.25 (≈ 16.9 µM)	12.5 (≈ 33.8 µM)	25 (≈ 67.5 µM)	25 (≈ 67.5 µM)	14.4	–
Cc1ccc2oc(=O)cc(C3CC(=O)Oc4[nH]nc(C)c43)c2c1 (stereo unspecified)	6.25 (≈ 20.1 µM)	12.5 (≈ 40.3 µM)	3.12 (≈ 10.1 µM)	12.5 (≈ 40.3 µM)	16	–
Cc1n[nH]c(O)c1C(CC(=O)O)c1cc(=O)oc2c1ccc1ccccc12 (stereo unspecified)	6.25 (≈ 17.2 µM)	12.5 (≈ 34.3 µM)	6.25 (≈ 17.2 µM)	12.5 (≈ 34.3 µM)	39.8	–
CCOC(=O)C1=C(N)Oc2[nH]nc(C)c2C1c1cc(=O)oc2cc(C)ccc12 (stereo unspecified)	3.12 (≈ 8.19 µM)	25 (≈ 65.6 µM)	3.12 (≈ 8.19 µM)	12.5 (≈ 32.8 µM)	28.7	–
CCOC(=O)C1=C(N)Oc2[nH]nc(C)c2C1c1cc(=O)oc2ccc(C)cc12 (stereo unspecified)	3.12 (≈ 8.19 µM)	6.25 (≈ 16.4 µM)	12.5 (≈ 32.8 µM)	6.25 (≈ 16.4 µM)	24.8	–
